Data reported in ChEMBL document CHEMBL2390932, “(+)-Usnic acid enamines with remarkable cicatrizing properties” (Bioorg Med Chem, 2013).
Converted amounts (≈) assume the structure as drawn. The source made the active and inactive calls. The calls are words filed in the database; no cut-off is given here.

Legend:
A-431 = experiment: Cytotoxicity against human A431 cells after 24 hrs by neutral red dye uptake assay; format: functional, cell-based; conditions: A-431, 24 h
Procedure, shortened: (§1)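 Cells kept in DMEM with 10% FBS at 37 °C, 5% CO2. Seeded at 20,000 cells/well, grown 24 h, then exposed 24 h to a concentration series. Neutral red (0.05%) added for 3 h at 37 °C, dye extracted with 1% acetic acid in 50% ethanol, absorbance read at 540 nm. IC50, IC05 and 95% confidence intervals derived from a downhill logistic curve fit.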

HaCaT [1] = experiment: Cytotoxicity against human HaCaT cells after 24 hrs by neutral red dye uptake assay; format: cell-based; conditions: for IC50: Homo sapiens, HaCaT; for IC05: human, hacat; procedure, shortened: as §1
Bos taurus [2] = organism: Bos taurus; experiment: Inhibition of bovine hyaluronidase assessed as sodium hyaluronate conversion to N-acetylglucosamine at 100 ug/ml by spectrophotometric analysis relative to control
Mus musculus [3] = experiment: Wound healing activity in Swiss albino mouse circular excision wound model assessed as wound contraction applied topically qd after 2 days relative to control; format: functional; parameters: concentration or dose not given beside the values
Mus musculus [4] = experiment: Wound healing activity in Swiss albino mouse circular excision wound model assessed as hydroxyproline content in skin applied topically qd after 7 days by spectrophotometric analysis; format: functional
Procedure, shortened: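 Skin from ointment-treated mouse wounds (7 days) dried at 60–70 °C to constant weight, then hydrolyzed in 6 N HCl for 3 h at 130 °C. Hydrolysate neutralized to pH 7, oxidized with chloramine T and reacted with Ehrlich reagent at 60 °C. Read at 557 nm and reported as mg/g with S.E.M.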

Mus musculus [5] = experiment: Wound healing activity in Swiss albino mouse circular excision wound model assessed as wound contraction applied topically qd after 4 days relative to control; format: functional; parameters: concentration or dose not given beside the values
[6] = target: T1, Neutrophil elastase (Homo sapiens) (UniProt P08246); experiment: Inhibition of human neutrophil elastase assessed as N-methoxysuccinyl-Ala-Ala-Pro-Val p-nitroanilide conversion to p-nitroaniline at 50 ug/ml after 1 hr by spectrophotometric analysis relative to control
T1 sequence (whole entry): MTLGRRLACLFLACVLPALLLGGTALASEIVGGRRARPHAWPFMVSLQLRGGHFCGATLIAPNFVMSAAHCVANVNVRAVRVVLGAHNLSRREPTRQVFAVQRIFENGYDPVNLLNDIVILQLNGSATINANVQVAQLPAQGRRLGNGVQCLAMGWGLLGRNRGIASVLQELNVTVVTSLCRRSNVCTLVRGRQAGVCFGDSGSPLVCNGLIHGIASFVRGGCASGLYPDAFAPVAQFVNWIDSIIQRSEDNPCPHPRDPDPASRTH
Procedure, shortened: (§2)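 Sample and human neutrophil elastase (17 mU/ml) mixed in 0.1 M Tris–HCl, pH 7.5, and held 5 min at 25 °C. MeOSuc-Ala-Ala-Pro-Val p-nitroanilide was added and the mixture incubated 1 h at 37 °C. Reaction stopped with soybean trypsin inhibitor (1 mg/ml); p-nitroaniline absorbance read immediately. Inhibition given as % with S.E.M.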

Bos taurus [7] = organism: Bos taurus; experiment: Inhibition of bovine hyaluronidase assessed as sodium hyaluronate conversion to N-acetylglucosamine at 50 ug/ml by spectrophotometric analysis relative to control
Rattus norvegicus = experiment: Wound healing activity in Sprague-Dawley rat linear incision wound model assessed as tensile strength of wound applied topically qd for 9 days measured on day 10 by tensiometer (reference value: 10.6%); format: functional
HaCaT [8] = experiment: Wound healing activity in human HaCaT cells assessed as wound closure rate at 2.5 ug/mL after 24 hrs by inverted microscopic analysis; format: functional, cell-based
Procedure, shortened: (§3)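 Confluent HaCaT monolayers scratched with a pipette tip, washed, re-fed with medium and exposed to compound for 24 h; 20% (v/v) platelet lysate served as positive control. Cells fixed in 3.7% formaldehyde and stained with 0.1% toluidine blue. Wound width measured by inverted microscope with camera at 0 and 24 h; closure taken as the width difference. Results expressed relative to control mean (100%), two independent experiments, n = 20 each.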

HaCaT [9] = experiment: Wound healing activity in human HaCaT cells assessed as wound closure rate at 2 ug/mL after 24 hrs by inverted microscopic analysis; format: functional, cell-based; procedure, shortened: as §3
[10] = target: T1, Neutrophil elastase (Homo sapiens); experiment: Inhibition of human neutrophil elastase assessed as N-methoxysuccinyl-Ala-Ala-Pro-Val p-nitroanilide conversion to p-nitroaniline at 100 ug/ml after 1 hr by spectrophotometric analysis relative to control; procedure, shortened: as §2
HaCaT [11] = experiment: Wound healing activity in human HaCaT cells assessed as wound closure rate at 1.7 ug/mL after 24 hrs by inverted microscopic analysis; format: functional, cell-based; procedure, shortened: as §3
Hathewaya histolytica [12] = experiment: Inhibition of Clostridium histolyticum collagenase using N-[3-(2-Furyl)acryloyl]-Leu-Gly-Pro-Ala as substrate at 50 ug/ml after 15 mins by spectrophotometric analysis relative to control
Procedure, shortened: (§4)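 Samples dissolved in DMSO and diluted in 50 mM Tricine buffer (0.4 M NaCl, 0.01 M CaCl2, pH 7.5). Clostridium histolyticum collagenase and sample preincubated 5 min at 25 °C, then incubated 15 min. FALGPA substrate, prepared at 2 mM in the same buffer, was then added. Inhibition given as % with S.E.M.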

Mus musculus [13] = experiment: Wound healing activity in Swiss albino mouse circular excision wound model assessed as wound contraction applied topically qd after 6 days (reference value: 3.41%); format: functional
Mus musculus [14] = experiment: Wound healing activity in Swiss albino mouse circular excision wound model assessed as wound contraction applied topically qd measured on the same day relative to control; format: functional; parameters: concentration or dose not given beside the values
Mus musculus [15] = experiment: Wound healing activity in Swiss albino mouse circular excision wound model assessed as wound contraction applied topically qd after 8 days (reference value: 2.18%); format: functional
HaCaT [16] = experiment: Wound healing activity in human HaCaT cells assessed as wound closure rate at 2.2 ug/mL after 24 hrs by inverted microscopic analysis; format: functional, cell-based; procedure, shortened: as §3
Hathewaya histolytica [17] = experiment: Inhibition of Clostridium histolyticum collagenase using N-[3-(2-Furyl)acryloyl]-Leu-Gly-Pro-Ala as substrate at 100 ug/ml after 15 mins by spectrophotometric analysis relative to control; procedure, shortened: as §4
HaCaT [18] = experiment: Wound healing activity in human HaCaT cells assessed as wound closure rate at 5 uM after 24 hrs by inverted microscopic analysis; format: functional, cell-based; procedure, shortened: as §3
Mus musculus [19] = experiment: Wound healing activity in Swiss albino mouse circular excision wound model assessed as wound contraction applied topically qd after 10 days (reference value: 6.29%); format: functional
HaCaT [20] = experiment: Wound healing activity in human HaCaT cells assessed as wound closure rate at 2.1 ug/mL after 24 hrs by inverted microscopic analysis; format: functional, cell-based; procedure, shortened: as §3

SMILES: CC(=O)c1c(O)c(C)c(O)c2c1OC1=CC(=O)/C(=C(/C)NCC(=O)O)C(=O)[C@@]12C
- IC50 (A-431): 4.1 µg/mL (≈ 10.2 µM)
- IC50 (HaCaT [1]): 5.8 µg/mL (≈ 14.5 µM)
- IC05 (HaCaT [1]): 0.2 µg/mL

SMILES: CC(=O)C1=C(O)C=C2Oc3c(C(C)=O)c(O)c(C)c(O)c3[C@@]2(C)C1=O [(+)-USNIC ACID]
- inhibition (Bos taurus [2]): 33.1%
- Activity (Mus musculus [3]): 17.04%
- Activity (Mus musculus [4]): 36.1 mg/g
- IC50 (A-431): 15 µg/mL (≈ 43.6 µM)
- Activity (Mus musculus [5]): 14.1%
- inhibition [6]: 22.1%
- inhibition (Bos taurus [7]): 14.4%
- Activity (Rattus norvegicus): 31.9%
- Activity (HaCaT [8]): Active
- Activity (HaCaT [9]): Active
- inhibition [10]: 36.4%
- Activity (HaCaT [11]): Active
- inhibition (Hathewaya histolytica [12]): 27.1%
- Activity (Mus musculus [13]): 10.25%
- Activity (Mus musculus [14]): 19.59%
- Activity (Mus musculus [15]): 5.62%
- Activity (HaCaT [16]): Active
- inhibition (Hathewaya histolytica [17]): 51.2%
- IC50 (HaCaT [1]): 24 µg/mL (≈ 69.7 µM)
- IC05 (HaCaT [1]): 0.5 µg/mL
- Activity (HaCaT [18]): Active
- Activity (Mus musculus [19]): 1.85%
- Activity (HaCaT [20]): Active

SMILES: CC(=O)c1c(O)c(C)c(O)c2c1OC1=CC(=O)/C(=C(/C)N[C@@H](Cc3c[nH]cn3)C(=O)O)C(=O)[C@@]12C
- IC50 (HaCaT [1]): 36 µg/mL (≈ 74.8 µM)
- IC05 (HaCaT [1]): 1.7 µg/mL

SMILES: O=C(OC[C@H]1O[C@@H](OC(=O)c2cc(O)c(O)c(OC(=O)c3cc(O)c(O)c(O)c3)c2)[C@H](OC(=O)c2cc(O)c(O)c(OC(=O)c3cc(O)c(O)c(O)c3)c2)[C@@H](OC(=O)c2cc(O)c(O)c(OC(=O)c3cc(O)c(O)c(O)c3)c2)[C@@H]1OC(=O)c1cc(O)c(O)c(OC(=O)c2cc(O)c(O)c(O)c2)c1)c1cc(O)c(O)c(OC(=O)c2cc(O)c(O)c(O)c2)c1
- inhibition (Bos taurus [2]): 76.3%

SMILES: CC(=O)c1c(O)c(C)c(O)c2c1OC1=CC(=O)/C(=C(/C)NCCCC(=O)O)C(=O)[C@@]12C
- inhibition (Bos taurus [2]): 39.4%
- Activity (Mus musculus [3]): 16.03%
- Activity (Mus musculus [4]): 43 mg/g
- Activity (Mus musculus [5]): 12.81%
- inhibition [6]: 25.1%
- inhibition (Bos taurus [7]): 25.8%
- Activity (Rattus norvegicus): 47.6%
- Activity (HaCaT [8]): Active
- Activity (HaCaT [9]): Active
- inhibition [10]: 30.3%
- Activity (HaCaT [11]): Active
- inhibition (Hathewaya histolytica [12]): 21.4%
- Activity (Mus musculus [13]): 9.01%
- Activity (Mus musculus [14]): 19.7%
- Activity (Mus musculus [15]): 3.84%
- Activity (HaCaT [16]): Active
- inhibition (Hathewaya histolytica [17]): 49.2%
- IC50 (HaCaT [1]): 150 µg/mL (≈ 349 µM)
- IC05 (HaCaT [1]): 67 µg/mL
- Activity (HaCaT [18]): Active
- Activity (Mus musculus [19]): 0.66%
- Activity (HaCaT [20]): Active

SMILES: CC(=O)c1c(O)c(C)c(O)c2c1OC1=CC(=O)/C(=C(/C)N[C@@H](CCCNC(=N)N)C(=O)O)C(=O)[C@@]12C
- IC50 (HaCaT [1]): 163 µg/mL (≈ 326 µM)
- IC05 (HaCaT [1]): 16 µg/mL

SMILES: O=C(O[C@@H]1Cc2c(O)cc(O)cc2O[C@@H]1c1cc(O)c(O)c(O)c1)c1cc(O)c(O)c(O)c1
- inhibition [10]: 88.2%
- inhibition (Hathewaya histolytica [17]): 41.2%
